Measurements as given in publication PMC12744307 (ACS infectious diseases, 2023).
Converted amounts (≈) assume the structure as drawn. Like-named read-outs stand apart in the source and are kept apart here. Ends that are not written are not given here.

Key:
[1] = test system: E. coli E423–17; format: cell-based, Escherichia coli
[2] = test system: P. aeruginosa 152; format: cell-based, Pseudomonas aeruginosa
[3] = test system: S. aureus USA300; test: microbe, parasite or virus in culture; format: cell-based, Staphylococcus aureus; settings: for MIC: Staphylococcus aureus
[4] = Effect of MHB dilution on antimicrobial activity of a panel of antibiotics; format: cell-based; settings: MHB from 100% to 12.5% (Figure S2)
[5] = test system: human skin HaCaT cells
[6] = test system: preformed biofilms of S. aureus USA300 LAC; test: Disruption of preformed biofilms; format: cell-based, Staphylococcus aureus; settings: 100% MHB, 24 h treatment, XTT
Method in brief: (§1)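 Biofilms grown from an exponential-phase culture (OD600 ~0.4) for 24 h at 37°C in TSB, then washed with PBS to remove planktonic cells. Treated with peptide in MHB (different strengths) for 24 h at 37°C. Live cells measured with XTT in TSB (2 h, 37°C, A450), blanked on medium with XTT. Results given as % of water-treated biofilm, mean ± SD, one-way ANOVA.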

[7] = test system: preformed biofilms of E. coli E423–17; test: Disruption of preformed biofilms; format: cell-based, Escherichia coli
Method in brief: as §1

[8] = test system: S. aureus USA300 LAC; format: cell-based, Staphylococcus aureus; settings: 17 passages at sub-MIC, MHB
[9] = test system: E. coli membrane; test: Membrane permeabilization; format: cell-based, Escherichia coli; settings: Figure S4A
[10] = test system: S. aureus USA300 membrane; test: Membrane depolarization; format: cell-based, Staphylococcus aureus; settings: peptide up to 2× MIC; Triton X-100 0.1% (Figure 5C)
Method in brief: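 Exponential-phase MRSA USA300 grown in TSB, washed, and resuspended in 2 volumes of PBS with 25 mM glucose. Energised for 15 min at 37°C, then given 500 nM (final) DiBAC4(3). Baseline fluorescence (ex 485/em 520 nm) read for 20 min; peptide then added and reading continued for 40 min. Triton X-100 (0.1%) was the positive control.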

[11] = test system: A. baumannii B28–16; format: cell-based, Acinetobacter baumannii
[12] = MRSA|USA300, pH 6.3, read-out: Antimicrobial activity (MIC), MRSA in MHB, pH 6.3
[13] = MRSA|USA300, pH 7.2, read-out: Antimicrobial activity (MIC), MRSA in MHB, pH 7.2
[14] = MRSA|USA300, read-out: Antimicrobial activity (MIC), MRSA in MHB, 10% human serum
[15] = MRSA|USA300, read-out: Antimicrobial activity (MIC), MRSA in MHB, NaCl (150 mM)

Compound: KRWWQRWK-NH2 [W541]
- Activity (MIC), E. coli ([1]; E423–17): 8 µM
- Activity (MIC), P. aeruginosa [2]: >32 µM

Compound: CN[C@H](CC(C)C)C(=O)N[C@H]1C(=O)N[C@@H](CC(N)=O)C(=O)N[C@H]2C(=O)N[C@H]3C(=O)N[C@H](C(=O)N[C@H](C(=O)O)c4cc(O)cc(O)c4-c4cc3ccc4O)[C@H](O)c3ccc(c(Cl)c3)Oc3cc2cc(c3O[C@@H]2O[C@H](CO)[C@@H](O)[C@H](O)[C@H]2O[C@H]2C[C@](C)(N)[C@H](O)[C@H](C)O2)Oc2ccc(cc2Cl)[C@H]1O [Vancomycin]
- MIC [3, 12]: 0.5 µM (≈ 0.725 µg/mL)
- MIC [3, 13]: 0.5 µM (≈ 0.725 µg/mL)
- MIC [3, 14]: 0.5 µM (≈ 0.725 µg/mL)
- MIC [3, 15]: 0.5 to 1 µM (≈ 0.725 to 1.45 µg/mL)
- Change in MIC with the dilution of MHB [4]: essentially no changes in antibacterial activity

Compound: KRIWQRWK-NH2 [W540]
- Activity (MIC), P. aeruginosa [2]: >32 µM
- Toxicity to HaCaT cells (viability) [5]: more toxic than other peptides

Compound: CC[C@H](C)[C@H](NC(=O)[C@H](CCCCN)NC(=O)[C@H](CCC(=O)O)NC(=O)[C@H](CCCCN)NC(=O)[C@H](CO)NC(=O)[C@H](CCCCN)NC(=O)[C@H](CCCNC(=N)N)NC(=O)[C@H](Cc1ccccc1)NC(=O)[C@H](Cc1ccccc1)NC(=O)[C@H](CC(=O)O)NC(=O)CNC(=O)[C@H](CC(C)C)NC(=O)[C@@H](N)CC(C)C)C(=O)NCC(=O)N[C@@H](CCCCN)C(=O)N[C@@H](CCC(=O)O)C(=O)N[C@@H](Cc1ccccc1)C(=O)N[C@@H](CCCCN)C(=O)N[C@@H](CCCNC(=N)N)C(=O)N[C@H](C(=O)N[C@H](C(=O)N[C@@H](CCC(N)=O)C(=O)N[C@@H](CCCNC(=N)N)C(=O)N[C@H](C(=O)N[C@@H](CCCCN)C(=O)N[C@@H](CC(=O)O)C(=O)N[C@@H](Cc1ccccc1)C(=O)N[C@@H](CC(C)C)C(=O)N[C@@H](CCCNC(=N)N)C(=O)N[C@@H](CC(N)=O)C(=O)N[C@@H](CC(C)C)C(=O)N[C@H](C(=O)N1CCC[C@H]1C(=O)N[C@@H](CCCNC(=N)N)C(=O)N[C@H](C(=O)N[C@@H](CCC(=O)O)C(=O)N[C@@H](CO)C(=O)O)[C@@H](C)O)C(C)C)[C@@H](C)CC)C(C)C)[C@@H](C)CC [LL-37]
- Activity (MIC), screen of LL-37 fragments ([3]; 12.5% MHB (Figure 3)): became active
- Activity (MIC), screen of LL-37 fragments ([3]; 100% MHB (Figure 3)): did not display any activity
- Antimicrobial activity (MIC) in cell culturing media ([3]; RPMI and DMEM media (Table S2)): remained active
- Activity (MIC), screen of LL-37 fragments ([1]; 100% MHB, rich media (Figure 3)): active
- Antimicrobial activity (MIC) in cell culturing media ([1]; RPMI and DMEM media (Table S2)): remained active
- Antibiofilm activity against 24 h preformed biofilms [6]: essentially no antibiofilm activity
- Effect on biofilms with increase in peptide concentration ([7]; 12.5% MHB (Figure S1)): dose-dependent antibiofilm effect is clear
- Effect on biofilms with increase in peptide concentration ([7]; 100% MHB (Figure S1)): subtle effect

Compound: CCOc1ccc2ccccc2c1C(=O)N[C@@H]1C(=O)N2[C@@H]1SC(C)(C)[C@@H]2C(=O)O [Nafcillin]
- MIC [3, 14]: 16 µM (≈ 6.63 µg/mL)
- MIC [3, 15]: 32 µM (≈ 13.3 µg/mL)
- Fold increase of MIC after multiple passages [8]: 32 fold
- Change in MIC with the dilution of MHB [4]: small changes in MIC values

Compound: CNC(C)C1CCC(N)C(OC2C(N)CC(N)C(OC3OCC(C)(O)C(NC)C3O)C2O)O1 (centres unmarked) [Gentamicin]
- MIC [3, 12]: 1 to 2 µM (≈ 0.478 to 0.955 µg/mL)
- MIC [3, 13]: 0.5 µM (≈ 0.239 µg/mL)
- MIC [3, 14]: 0.5 to 1 µM (≈ 0.239 to 0.478 µg/mL)
- MIC [3, 15]: 1 µM (≈ 0.478 µg/mL)
- Membrane permeation (PI fluorescence) [9]: did not permeate the E. coli membrane

Compound: RIKDFLRNLV-NH2 (C-terminus assumed) [RIK-10]
- Activity (MIC), screen of LL-37 fragments ([3]; 12.5% MHB (Figure 3)): became active
- Antimicrobial activity (MIC) in cell culturing media ([3]; RPMI and DMEM media (Table S2)): poor activity
- Activity (MIC), screen of LL-37 fragments ([1]; E423–17): 16 µM
- Antimicrobial activity (MIC) in DMEM ([1]; E423–17): 8 µM
- Antimicrobial activity in RPMI ([1]; RPMI (Table S2)): poor activity

Compound: Triton X-100
- Membrane depolarization [10]: strong membrane depolarization

Compound: colistin
- Membrane permeation (PI fluorescence) [9]: powerful membrane permeator

Compound: RRWWRWWR-NH2 [W543]
- Antimicrobial activity (MIC) ([3]; USA300): 8 µM
- Antimicrobial activity (MIC) ([3]; USA300, pH 7.2): 8 µM
- Activity (MIC), E. coli ([1]; E423–17): 8 µM
- Activity (MIC), P. aeruginosa [2]: 8 µM
- Toxicity to HaCaT cells (viability) [5]: least toxic

Compound: CCCCCCCCCC(=O)N[C@@H](Cc1c[nH]c2ccccc12)C(=O)N[C@H](CC(N)=O)C(=O)N[C@@H](CC(=O)O)C(=O)N[C@@H]1C(=O)NCC(=O)N[C@@H](CCCN)C(=O)N[C@@H](CC(=O)O)C(=O)N[C@H](C)C(=O)N[C@@H](CC(=O)O)C(=O)NCC(=O)N[C@H](CO)C(=O)N[C@@H]([C@H](C)CC(=O)O)C(=O)N[C@@H](CC(=O)c2ccccc2N)C(=O)O[C@@H]1C [Daptomycin]
- Antimicrobial activity (MIC) ([3]; USA300): 1 µM
- Antimicrobial activity (MIC) ([3]; USA300, pH 6.3): 1 µM
- Antimicrobial activity (MIC) ([3]; USA300, pH 7.2): 1 µM

Compound: KEKIGKEFKR-NH2 (C-terminus assumed) [KE-10]
- Antimicrobial activity (MIC) in cell culturing media ([3]; USA300): > 64 µM

Compound: NCC[C@H](O)C(=O)N[C@@H]1C[C@H](N)[C@@H](O[C@H]2O[C@H](CN)[C@@H](O)[C@H](O)[C@H]2O)[C@H](O)[C@H]1O[C@H]1O[C@H](CO)[C@@H](O)[C@H](N)[C@H]1O [Amikacin]
- MIC [3, 14]: 32 µM (≈ 18.7 µg/mL)
- MIC [3, 15]: 32 µM (≈ 18.7 µg/mL)
- Change in MIC with the dilution of MHB [4]: small changes in MIC values

Compound: KRWWQWWK-NH2 [W542]
- Activity (MIC), S. aureus ([3]; USA300): 8 µM
- Activity (MIC), E. coli ([1]; E423–17): 4 µM
- Activity (MIC), P. aeruginosa [2]: 4 to 8 µM
- Activity (MIC), A. baumannii [11]: 32 µM

Compound: KRIVQRIK-NH2 [W538]
- Activity (MIC), screen of LL-37 fragments ([1]; E423–17): 8 µM
- Activity (MIC), P. aeruginosa [2]: >32 µM

Compound: KRIWQRIK-NH2 [W539]
- Activity (MIC), P. aeruginosa [2]: >32 µM

Compound: NC[C@H]1O[C@H](O[C@H]2[C@H](O)[C@@H](O[C@H]3O[C@H](CO)[C@@H](O)[C@H](N)[C@H]3O)[C@H](N)C[C@@H]2N)[C@H](N)C[C@@H]1O [Tobramycin]
- MIC [3, 15]: 4 µM (≈ 1.87 µg/mL)
- Change in MIC with the dilution of MHB [4]: essentially no changes in antibacterial activity

Compound: CC(=O)NC[C@H]1CN(c2ccc(N3CCOCC3)c(F)c2)C(=O)O1 [Linezolid]
- MIC [3, 12]: 8 µM (≈ 2.7 µg/mL)
- MIC [3, 13]: 8 µM (≈ 2.7 µg/mL)
- MIC [3, 14]: 8 µM (≈ 2.7 µg/mL)
- Change in MIC with the dilution of MHB [4]: essentially no changes in antibacterial activity

Compound: C/C(=C\C(=O)OCCCCCCCCC(=O)O)C[C@@H]1OC[C@H](C[C@@H]2O[C@H]2[C@@H](C)[C@H](C)O)[C@@H](O)[C@H]1O [Muporicin]
- Antimicrobial activity (MIC) ([3]; MRSA in MHB, 10% human serum): 4 µM
- Antimicrobial activity (MIC) ([3]; MRSA in MHB, 20% human serum): 4 µM
- Antimicrobial activity (MIC) ([3]; MRSA in MHB, NaCl (150 mM)): 1 µM
- Antimicrobial activity (MIC) ([3]; MRSA in MHB, pH 6.3): 0.5 µM
- Antimicrobial activity (MIC) ([3]; MRSA in MHB, pH 7.2): 1 µM
- Change in MIC with the dilution of MHB [4]: essentially no changes in antibacterial activity

Compound: RRWWRWWL-NH2 [W544]
- Activity (MIC), S. aureus ([3]; USA300): 4 µM
- Activity (MIC), E. coli ([1]; E423–17): 4 µM
- Activity (MIC), P. aeruginosa [2]: 4 µM
- Toxicity to HaCaT cells (viability) [5]: more toxic than other peptides
